Calls of active or inactive are those of the source. The rule behind the calls is not given here.
Experiments:
[1] = biological target: T1, NAD-dependent protein deacetylase sirtuin-1 (Homo sapiens) (UniProt Q96EB6); test: Activation of human SIRT1 expressed in Escherichia coli BL21Start assessed as concentration required to increase 50% enzyme activity by mass spectrometry assay
T1 sequence (whole entry): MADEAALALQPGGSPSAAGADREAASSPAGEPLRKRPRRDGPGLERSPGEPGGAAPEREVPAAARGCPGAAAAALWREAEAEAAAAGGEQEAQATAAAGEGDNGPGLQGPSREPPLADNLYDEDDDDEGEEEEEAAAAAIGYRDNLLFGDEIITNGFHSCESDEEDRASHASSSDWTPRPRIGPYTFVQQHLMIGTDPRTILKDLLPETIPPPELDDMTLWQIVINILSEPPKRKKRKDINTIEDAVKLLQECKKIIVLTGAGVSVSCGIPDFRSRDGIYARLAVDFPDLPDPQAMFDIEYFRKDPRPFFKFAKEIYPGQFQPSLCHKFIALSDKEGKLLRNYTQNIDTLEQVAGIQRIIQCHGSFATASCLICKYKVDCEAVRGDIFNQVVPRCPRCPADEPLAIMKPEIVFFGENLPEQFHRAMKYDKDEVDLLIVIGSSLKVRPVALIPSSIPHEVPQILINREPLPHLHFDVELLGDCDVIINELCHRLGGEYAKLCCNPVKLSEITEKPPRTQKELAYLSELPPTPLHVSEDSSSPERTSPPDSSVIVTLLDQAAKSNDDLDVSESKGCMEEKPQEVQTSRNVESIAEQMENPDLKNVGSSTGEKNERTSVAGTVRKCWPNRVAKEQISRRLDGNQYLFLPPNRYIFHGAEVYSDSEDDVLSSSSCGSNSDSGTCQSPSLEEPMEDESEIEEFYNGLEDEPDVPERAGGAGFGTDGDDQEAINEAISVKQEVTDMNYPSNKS
How it was run: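 Truncated SIRT1 was expressed in E. coli BL21Start (DE3) and purified on Ni2+ chelate. Reaction: 10 nM enzyme, 0.5 µM biotinylated, fluorophore-tagged p53-derived 20-mer acetyl-lysine peptide and 120 µM NAD+, in 50 mM Tris-acetate pH 8 with NaCl, KCl, MgCl2, 5 mM DTT and 0.05% BSA; DMSO vehicle; 25 min at 25 °C. Stopped with formic acid/nicotinamide; acetylated versus deacetylated peptide read by mass spectrometry. EC1.5 is the concentration raising activity by 50%, the mean of three titration curves.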

[2] = Cmax in C57BL/6 mouse at 100 mg/kg, po or 10 mg/kg, iv; format: ADME, organism-based; conditions: in vivo
How it was run: (§1)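 Male C57BL/6 mice (18-22 g; 3 per dose group per time point), given 100 mg/kg po as the hydrochloride salt in 2% HPMC + 0.2% DOSS, or 10 mg/kg iv by tail vein in 10% ethanol/40% polyethylene glycol/50% H2O. Plasma was taken at 5, 30, 120 and 360 min after dosing and drug levels were measured.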

[3] = Terminal half life in C57BL/6 mouse at 100 mg/kg, po or 10 mg/kg, iv; format: ADME, organism-based; conditions: in vivo, read-out: beta t1/2 (converted); how it was run: as §1
[4] = Oral bioavailability in Sprague-Dawley rat at 100 mg/kg; format: ADME, organism-based; conditions: in vivo
How it was run: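 Male Sprague-Dawley rats (250 g, 3 per dose group) received 100 mg/kg by oral gavage in 2% HPMC + 0.2% DOSS, or 10 mg/kg iv by tail vein in 10% ethanol/40% PEG/50% H2O. Blood was drawn at 0.033-24 h postdose for drug levels.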

Mus musculus [5] = test: Antidiabetic activity in diet-induced obesity C57BL/6 mouse model assessed as reduction of fed blood glucose level at 100 mg/kg, po daily once for 1 week after 10 weeks; format: functional; parameters: scale not given: the % may be the effect or the level left
How it was run: (§2)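 Male C57BL/6 mice were fed a 60%-fat diet from 9 weeks of age until about 40 g, in groups of 6-10. They were dosed by oral gavage once daily in 2% HPMC + 0.2% DOSS, with 29 at 100 mg/kg and rosiglitazone at 5 mg/kg, alongside vehicle groups on lean and high-fat diet. Fed glucose was read at weeks 2, 4, 6, 8 and 10. Clinical chemistry and hematology were also measured. Analysis by ANOVA.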

Mus musculus [6] = test: Antidiabetic activity in diet-induced obesity C57BL/6 mouse model assessed as reduction of plasma insulin level at 100 mg/kg, po daily once after 2 weeks; format: functional, organism-based; parameters: dose 100 mg/kg; how it was run: as §2
Mus musculus [7] = test: Antidiabetic activity in diet-induced obesity C57BL/6 mouse model assessed as reduction of plasma insulin level at 100 mg/kg, po daily once after 10 weeks; format: functional, organism-based; parameters: dose 100 mg/kg; how it was run: as §2
Mus musculus [8] = test: Liver toxicity in diet-induced obesity C57BL/6 mouse model at 100 mg/kg, po daily once after 10 weeks; format: organism-based; parameters: dose 100 mg/kg, route oral; conditions: in vivo, 1680 h; how it was run: as §2
Rattus norvegicus = test: Antidiabetic activity in genetic Zucker fa/fa rat model assessed as reduction of glucose production at 100 mg/kg, po daily once after 3 weeks by pyruvate tolerance test; format: functional, organism-based; parameters: dose 100 mg/kg
How it was run: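 Male Zucker fa/fa rats, housed singly, were gavaged daily from 7 weeks of age with 100 mg/kg or vehicle (2% HPMC + 0.2% DOSS), 5 per group. Fed tail-vein glucose was taken on day 22. Also on day 22, after an overnight fast, sodium pyruvate 1 g/kg was given ip and glucose was read at 0-90 min.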

[9] = biological target: Voltage-gated inwardly rectifying potassium channel KCNH2 (Homo sapiens, UniProt Q12809); test: Inhibition of human ERG by patch clamp method
Voltage-gated inwardly rectifying potassium channel KCNH2, sequence (Q12809 whole entry): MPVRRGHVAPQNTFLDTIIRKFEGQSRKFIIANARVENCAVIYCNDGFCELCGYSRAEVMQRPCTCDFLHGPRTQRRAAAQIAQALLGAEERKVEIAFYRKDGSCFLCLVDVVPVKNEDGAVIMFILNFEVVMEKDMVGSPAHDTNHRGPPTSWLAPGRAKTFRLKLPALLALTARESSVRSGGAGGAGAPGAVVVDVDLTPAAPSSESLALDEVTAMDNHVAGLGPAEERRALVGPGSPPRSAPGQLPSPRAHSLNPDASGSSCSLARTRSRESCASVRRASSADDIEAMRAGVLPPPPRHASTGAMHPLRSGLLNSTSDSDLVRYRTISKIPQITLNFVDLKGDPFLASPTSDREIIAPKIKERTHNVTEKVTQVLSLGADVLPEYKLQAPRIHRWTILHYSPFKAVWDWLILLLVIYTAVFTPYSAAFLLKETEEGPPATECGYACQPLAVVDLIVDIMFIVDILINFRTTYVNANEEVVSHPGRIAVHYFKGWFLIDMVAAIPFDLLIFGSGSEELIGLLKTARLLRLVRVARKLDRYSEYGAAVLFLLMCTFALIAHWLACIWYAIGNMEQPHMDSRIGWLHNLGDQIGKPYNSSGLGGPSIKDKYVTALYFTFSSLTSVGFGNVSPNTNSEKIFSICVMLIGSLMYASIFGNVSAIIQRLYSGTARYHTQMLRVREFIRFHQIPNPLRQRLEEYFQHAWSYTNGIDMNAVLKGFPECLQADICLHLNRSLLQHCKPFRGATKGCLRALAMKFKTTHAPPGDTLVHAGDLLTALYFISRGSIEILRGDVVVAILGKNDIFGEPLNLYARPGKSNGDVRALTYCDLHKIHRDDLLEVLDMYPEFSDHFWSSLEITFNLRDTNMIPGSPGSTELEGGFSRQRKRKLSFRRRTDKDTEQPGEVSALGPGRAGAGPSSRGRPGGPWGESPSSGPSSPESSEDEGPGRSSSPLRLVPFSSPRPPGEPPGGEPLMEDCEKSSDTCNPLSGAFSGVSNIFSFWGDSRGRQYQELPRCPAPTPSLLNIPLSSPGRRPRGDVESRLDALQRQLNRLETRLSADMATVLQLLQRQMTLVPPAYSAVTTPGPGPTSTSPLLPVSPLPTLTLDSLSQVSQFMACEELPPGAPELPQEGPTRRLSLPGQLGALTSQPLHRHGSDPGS
How it was run: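 hERG was measured by patch clamp.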

Cytochrome P450 2C19 = Cytochrome P450 2C19 (Homo sapiens, UniProt P33261); test: Inhibition of CYP2C19 at 25 uM; format: ADME
Cytochrome P450 2C19, sequence (P33261 whole entry): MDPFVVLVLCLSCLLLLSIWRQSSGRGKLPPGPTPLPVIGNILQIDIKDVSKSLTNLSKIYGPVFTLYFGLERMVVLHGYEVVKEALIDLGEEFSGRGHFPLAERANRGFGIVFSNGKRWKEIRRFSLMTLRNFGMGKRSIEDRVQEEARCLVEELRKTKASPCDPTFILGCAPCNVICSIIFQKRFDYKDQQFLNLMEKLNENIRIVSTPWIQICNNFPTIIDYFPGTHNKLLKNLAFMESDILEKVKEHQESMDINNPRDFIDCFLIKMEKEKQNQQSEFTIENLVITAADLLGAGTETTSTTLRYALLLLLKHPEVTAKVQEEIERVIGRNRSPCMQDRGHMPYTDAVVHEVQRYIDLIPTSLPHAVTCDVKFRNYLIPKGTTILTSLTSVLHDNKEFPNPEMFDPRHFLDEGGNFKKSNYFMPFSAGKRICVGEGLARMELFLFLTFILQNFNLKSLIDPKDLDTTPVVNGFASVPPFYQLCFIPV
How it was run: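 Inhibition of CYP isozymes was tested up to a highest concentration of 25 µM.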

[10] = biological target: T2, Muscarinic acetylcholine receptor M1 (Homo sapiens, UniProt P11229); test: Inhibition of muscarinic M1 receptor
T2 sequence (P11229 whole entry): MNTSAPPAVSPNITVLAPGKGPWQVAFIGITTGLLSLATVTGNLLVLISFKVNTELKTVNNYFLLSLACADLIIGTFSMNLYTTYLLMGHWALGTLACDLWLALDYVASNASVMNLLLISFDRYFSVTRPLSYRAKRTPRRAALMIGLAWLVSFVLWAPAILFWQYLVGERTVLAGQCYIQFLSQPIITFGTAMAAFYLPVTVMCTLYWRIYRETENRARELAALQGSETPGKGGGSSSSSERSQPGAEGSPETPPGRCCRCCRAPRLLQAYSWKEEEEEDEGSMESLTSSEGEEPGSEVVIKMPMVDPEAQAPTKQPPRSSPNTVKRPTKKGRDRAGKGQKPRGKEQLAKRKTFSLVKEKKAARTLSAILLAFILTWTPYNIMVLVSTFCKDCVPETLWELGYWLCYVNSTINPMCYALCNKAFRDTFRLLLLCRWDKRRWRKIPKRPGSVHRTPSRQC

[11] = Inhibition of sodium channel site 2
Salmonella typhimurium [12] = test: Mutagenic activity in Salmonella Typhimurium TA100 in absence of S9 activation; format: toxicity, organism-based; conditions: salmonella enterica subsp. enterica serovar typhimurium
Salmonella typhimurium [13] = test: Mutagenic activity in Salmonella Typhimurium TA98 in presence of S9 activation; format: toxicity, organism-based; conditions: salmonella enterica subsp. enterica serovar typhimurium
Salmonella typhimurium [14] = test: Mutagenic activity in Salmonella Typhimurium TA100 in presence of S9 activation; format: toxicity, organism-based; conditions: salmonella enterica subsp. enterica serovar typhimurium

Activity [1]: 0.16 µM
Cmax [2]: 1000 nM
half-life [3]: 5 h
bioavailability [4]: 25%
Activity (Cytochrome P450 2C19): Not Active
IC50 [10]: 8.02 µM
IC50 [11]: 3.37 µM
Compound: O=C(Nc1ccccc1-c1cn2c(CN3CCNCC3)csc2n1)c1cnc2ccccc2n1
Activity (Mus musculus [5]): 15%
Activity (Mus musculus [6]): Active
Activity (Mus musculus [7]): Active
Activity (Mus musculus [8]): Non-toxic
Activity (Rattus norvegicus): Active
IC50 [9]: > 10 µM
Activity (Salmonella typhimurium [12]): Non-toxic
Activity (Salmonella typhimurium [13]): Non-toxic
Activity (Salmonella typhimurium [14]): Non-toxic
